Reference: ChEMBL document CHEMBL1149388, “Synthesis and structure-activity relationships of 3-[(2-methyl-1,3-thiazol-4-yl)ethynyl]pyridine analogues as potent, noncompetitive metabotropic glutamate receptor subtype 5 antagonists; search for cocaine medications” (J Med Chem, 2006)
Activity calls are given as the source filed them. No cut-off for these calls is given here.

Legend:
[1] = target: Metabotropic glutamate receptor 5 (Rattus norvegicus) (UniProt P31424); assay: Activity in agonist-induced phosphoinositide hydrolysis in CHO cells expressing mGluR5a
[2] = target: Metabotropic glutamate receptor 5 (Rattus norvegicus, UniProt P31424); assay: Displacement of [3H]MPEP from mGluR5 in rat brain membranes; format: cell membranes
[3] = target: Metabotropic glutamate receptor 5 (Homo sapiens, UniProt P41594); assay: Displacement of [3H]MPEP from cloned human mGluR5 transfected in HEK293-T cells; format: cell-based
In short: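 HEK293-T cells transiently transfected with cloned mGluR5 cDNA. Binding used 3.0 nM [3H]-MPEP with varying unlabeled ligand in 50 mM Tris-Cl, 0.9% NaCl, pH 7.4, incubated 90 min at 20 °C. Membranes were harvested on PEI-pretreated GF/C filters and counted by scintillation to obtain Ki.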

Rattus norvegicus = species: Rattus norvegicus; assay: Ability to prevent reinstatement of cocaine-seeking behavior by environmental stimuli associated with cocaine availability in Wistar rat; format: functional, organism-based
In short: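 Adult male Wistar rats with jugular catheters trained to self-administer cocaine (0.25 mg/kg/infusion) under FR4 in daily 2 h sessions. Extinction continued until active-lever responding fell below 20% of baseline for 3 consecutive days. Cue-induced reinstatement was then tested 30 min after i.p. pretreatment with 5 or 10 mg/kg or vehicle (5% emulphor in saline). Active-lever responses were analysed by one-way ANOVA with Tukey tests.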

Sequence of Metabotropic glutamate receptor 5 (Rattus norvegicus) (P31424 whole entry, looked up): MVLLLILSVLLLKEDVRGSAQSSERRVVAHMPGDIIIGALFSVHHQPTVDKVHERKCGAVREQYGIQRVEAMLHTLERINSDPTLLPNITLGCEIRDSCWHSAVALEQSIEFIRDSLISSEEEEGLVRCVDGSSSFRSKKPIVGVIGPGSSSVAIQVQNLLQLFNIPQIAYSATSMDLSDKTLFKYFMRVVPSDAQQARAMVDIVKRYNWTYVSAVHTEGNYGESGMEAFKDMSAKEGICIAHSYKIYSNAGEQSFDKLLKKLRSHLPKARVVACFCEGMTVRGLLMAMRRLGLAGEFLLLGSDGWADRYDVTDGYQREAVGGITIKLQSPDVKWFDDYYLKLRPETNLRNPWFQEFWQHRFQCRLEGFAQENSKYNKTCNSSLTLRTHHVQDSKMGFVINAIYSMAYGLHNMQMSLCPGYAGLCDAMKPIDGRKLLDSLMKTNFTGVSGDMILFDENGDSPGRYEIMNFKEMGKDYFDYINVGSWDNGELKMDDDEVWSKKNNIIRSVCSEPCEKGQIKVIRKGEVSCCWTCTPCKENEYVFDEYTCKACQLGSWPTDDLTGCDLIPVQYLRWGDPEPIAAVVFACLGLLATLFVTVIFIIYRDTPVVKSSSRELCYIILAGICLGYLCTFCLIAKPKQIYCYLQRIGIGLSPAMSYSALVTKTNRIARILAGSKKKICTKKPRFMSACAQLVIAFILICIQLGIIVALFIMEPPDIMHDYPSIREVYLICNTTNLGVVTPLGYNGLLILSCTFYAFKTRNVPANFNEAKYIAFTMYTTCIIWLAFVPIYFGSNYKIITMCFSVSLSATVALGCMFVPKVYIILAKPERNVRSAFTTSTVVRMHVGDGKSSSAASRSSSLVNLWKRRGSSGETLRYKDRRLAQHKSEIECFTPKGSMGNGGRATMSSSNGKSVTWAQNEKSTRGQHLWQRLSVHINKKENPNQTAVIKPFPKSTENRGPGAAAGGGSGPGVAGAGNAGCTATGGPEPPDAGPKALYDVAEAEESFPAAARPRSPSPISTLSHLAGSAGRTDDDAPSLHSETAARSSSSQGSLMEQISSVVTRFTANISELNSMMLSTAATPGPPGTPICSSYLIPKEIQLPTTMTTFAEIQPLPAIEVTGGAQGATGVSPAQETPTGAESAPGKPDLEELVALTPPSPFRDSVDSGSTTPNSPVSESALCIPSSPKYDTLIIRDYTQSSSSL
Sequence of Metabotropic glutamate receptor 5 (Rattus norvegicus, UniProt P31424) (P31424 whole entry): as the sequence (P31424 whole entry, looked up) above
Sequence of Metabotropic glutamate receptor 5 (Homo sapiens, UniProt P41594) (P41594 whole entry): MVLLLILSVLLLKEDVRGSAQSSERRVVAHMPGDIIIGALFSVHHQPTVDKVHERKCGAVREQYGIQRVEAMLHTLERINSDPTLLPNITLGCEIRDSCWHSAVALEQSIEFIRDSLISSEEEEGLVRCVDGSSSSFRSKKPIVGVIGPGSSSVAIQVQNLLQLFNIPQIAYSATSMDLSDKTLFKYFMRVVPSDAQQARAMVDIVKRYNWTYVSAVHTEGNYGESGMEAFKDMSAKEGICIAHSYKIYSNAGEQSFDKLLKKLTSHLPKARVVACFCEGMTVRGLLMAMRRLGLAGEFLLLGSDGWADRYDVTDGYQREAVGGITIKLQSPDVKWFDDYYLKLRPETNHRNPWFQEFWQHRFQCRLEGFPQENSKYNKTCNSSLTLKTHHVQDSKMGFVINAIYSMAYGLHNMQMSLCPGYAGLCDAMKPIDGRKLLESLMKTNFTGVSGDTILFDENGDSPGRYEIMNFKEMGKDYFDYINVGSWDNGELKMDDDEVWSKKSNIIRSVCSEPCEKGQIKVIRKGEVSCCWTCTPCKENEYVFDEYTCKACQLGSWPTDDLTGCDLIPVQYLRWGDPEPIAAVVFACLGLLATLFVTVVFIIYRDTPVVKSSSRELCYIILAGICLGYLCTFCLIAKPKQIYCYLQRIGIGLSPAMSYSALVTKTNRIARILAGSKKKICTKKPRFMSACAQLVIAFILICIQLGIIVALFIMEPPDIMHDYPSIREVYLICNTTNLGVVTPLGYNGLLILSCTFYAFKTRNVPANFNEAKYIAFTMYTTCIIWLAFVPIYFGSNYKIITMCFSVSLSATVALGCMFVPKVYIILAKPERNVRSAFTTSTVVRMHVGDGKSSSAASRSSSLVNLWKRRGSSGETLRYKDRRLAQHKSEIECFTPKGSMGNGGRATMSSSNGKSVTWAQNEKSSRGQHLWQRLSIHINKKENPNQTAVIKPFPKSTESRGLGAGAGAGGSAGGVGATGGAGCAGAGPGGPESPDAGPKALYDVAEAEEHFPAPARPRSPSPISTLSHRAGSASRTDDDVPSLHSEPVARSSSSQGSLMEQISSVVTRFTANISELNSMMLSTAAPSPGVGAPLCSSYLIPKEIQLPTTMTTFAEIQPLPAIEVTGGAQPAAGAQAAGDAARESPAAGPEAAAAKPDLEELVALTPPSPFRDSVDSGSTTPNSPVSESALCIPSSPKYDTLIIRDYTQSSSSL

IC50 [1] [nM]	Structure (SMILES)	also measured
2340	Cc1nc(C#Cc2ccc(OS(C)(=O)=O)nc2)cs1	–
2.01	C=Cc1cncc(C#Cc2csc(C)n2)c1	Ki [2]: 0.71 nM; Ki [3]: 1 nM
> 10000	C=Cc1ccc(C#Cc2csc(C)n2)cn1	–
228	COc1ncccc1C#Cc1csc(C)n1	–
1000	Cc1nc(C#Cc2cccc(C(N)=O)c2)cs1	–
1090	Cc1nc(C#Cc2ccc(F)cn2)cs1	–
45.5	Cc1nc(C#Cc2cccnc2Cl)cs1	–
2950	C#Cc1ccc(C#Cc2csc(C)n2)cn1	–
> 10000	O=C(Nc1nc(C#Cc2cccnc2)cs1)Nc1ccc(F)cc1F	–
225	COc1ccc(-c2cncc(C#Cc3csc(C)n3)c2)cc1	–
833	Cc1nc(C#Cc2ccc(F)nc2)cs1	–
> 10000	C(#Cc1csc(NCc2ccccc2)n1)c1cccnc1	–
> 10000	Cc1nc(C#Cc2ccc3[nH]ccc3c2)cs1	–
> 10000	OCC#Cc1nc(C#Cc2cccc(F)c2)cs1	–
> 10000	Cc1nc(C#Cc2ccc3nccnc3c2)cs1	–
> 10000	Cc1nc(C#Cc2ccc(Cl)nc2)cs1	–
> 10000	Cc1nc(C#Cc2cccc(F)c2)co1	–
426	COc1ccc(C#Cc2csc(C)n2)cn1	–
> 10000	Cc1nc(C#Cc2cccnc2)co1	–

IC50 [1] [nM]	Structure (SMILES)	also measured
140	Cc1nc(C#Cc2ccccc2F)cs1	–
337	Cc1nc(C#Cc2ccsc2)cs1	–
789	Nc1nc(C#Cc2cccnc2)cs1	–
60	Cc1nc(C#Cc2cncc(Br)c2)cs1	–
946	Cc1nc(C#Cc2cncnc2)cs1	–
> 10000	Cc1nc(C(=O)Nc2cccnc2)cs1	–
192	C#Cc1ncccc1C#Cc1csc(C)n1	–
25.3	Cc1nc(C#Cc2cc(F)cc(F)c2)cs1	–
266	Cc1nc(C#Cc2cccc(OC(F)(F)F)c2)cs1	–
> 10000	Fc1cccc(C#Cc2csc(-c3cc(F)cc(F)c3)n2)c1	–
> 10000	Cc1nc(C(=O)Nc2cccc(F)c2)cs1	–
49	COc1cccc(C#Cc2csc(C)n2)c1	–
654	Cc1nc(C#Cc2cccc(O)c2)cs1	–
68.6	Cc1nc(C#Cc2cncc(C#CCO)c2)cs1	–
1920	CC(=O)Nc1nc(C#Cc2cccnc2)cs1	–
23	Cc1nc(C#Cc2cccc(F)c2)cs1	–
10.2	Cc1nc(C#Cc2ccc(-c3ccc(F)cc3)nc2)cs1	–
526	Fc1cccc(C#Cc2csc(Br)n2)c1	–
2020	CC(=O)Nc1cccc(C#Cc2csc(C)n2)c1	–

IC50 [1] [nM]	Structure (SMILES)	also measured
> 10000	Cc1nc(C#Cc2cnc3ccccc3c2)cs1	–
413	Cc1nc(C#Cc2cccc(C(F)(F)F)c2)cs1	–
1830	Cc1nc(C#Cc2cnccn2)cs1	–
> 10000	COC(=O)Nc1nc(C#Cc2cccnc2)cs1	–
0.94	Cc1nc(C#Cc2cccc(C#N)c2)cs1	Ki [2]: 0.25 nM; Ki [3]: 0.37 nM
36.3	COc1ccccc1C#Cc1csc(C)n1	–
1240	CCc1sc(C)nc1C#Cc1cccnc1	–
3090	Cc1nc(/C=C/c2cccnc2)cs1	–
> 10000	Cc1nc(C#Cc2cccnc2OS(C)(=O)=O)cs1	–
698	Cc1nc(C#Cc2cccnc2)c(C)s1	–
2970	Cc1nc(C#Cc2ccc(F)cc2)cs1	–
–	Cc1nc(C#Cc2cccnc2)cs1	Activity (Rattus norvegicus): Active
129	Cc1nc(C#Cc2cccc(Cl)c2)cs1	–
> 10000	Cc1nc(C#Cc2cccnc2)c(-c2ccccc2)s1	–
475	Cc1nc(C#Cc2cccs2)cs1	–
78.6	Nc1nc(C#Cc2cccc(F)c2)cs1	–
19.2	C#Cc1cncc(C#Cc2csc(C)n2)c1	–
162	Cc1nc(C#Cc2cncc(-c3ccc(F)cc3)c2)cs1	–
2920	C#Cc1nc(C#Cc2cccc(F)c2)cs1	–
